Results reported in ChEMBL document CHEMBL1145632, “Sulfamoyl benzamides as novel CB2 cannabinoid receptor ligands” (Bioorg Med Chem Lett, 2008).
pEC50, pKi: −log10 of the molar value. The source made the active and inactive calls.

Columns and labels:
[1] = molecular target: T1, Cannabinoid receptor 1 (Homo sapiens, UniProt P21554); experiment: Displacement of [3H]CP-55940 from human cloned CB1 receptor
Procedure, shortened: (§1)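 Competition binding of 0.2–0.6 nM [3H]CP55940 to membranes from cells expressing cloned human CB1 or CB2 receptors. Buffer: 50 mM Tris-HCl pH 7.0, 5.0 mM MgCl2, 1.0 mM EGTA, 1.0 mg/mL fatty-acid-free BSA. Incubation was 120 min at 30 °C for CB1 and 60 min at room temperature for CB2. Samples were filtered and counted by scintillation. Nonspecific binding was set with 10 µM WIN55212-2. Ratio is Ki CB1/Ki CB2.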

[2] = molecular target: T1, Cannabinoid receptor 1; experiment: Agonist activity at human cloned CB1 receptor by [35S]GTPgammaS binding assay; type: functional
[3] = molecular target: T2, Cannabinoid receptor 2 (Homo sapiens, UniProt P34972); experiment: Displacement of [3H]CP-55940 from human cloned CB2 receptor; procedure, shortened: as §1
T2 sequence (P34972 whole entry): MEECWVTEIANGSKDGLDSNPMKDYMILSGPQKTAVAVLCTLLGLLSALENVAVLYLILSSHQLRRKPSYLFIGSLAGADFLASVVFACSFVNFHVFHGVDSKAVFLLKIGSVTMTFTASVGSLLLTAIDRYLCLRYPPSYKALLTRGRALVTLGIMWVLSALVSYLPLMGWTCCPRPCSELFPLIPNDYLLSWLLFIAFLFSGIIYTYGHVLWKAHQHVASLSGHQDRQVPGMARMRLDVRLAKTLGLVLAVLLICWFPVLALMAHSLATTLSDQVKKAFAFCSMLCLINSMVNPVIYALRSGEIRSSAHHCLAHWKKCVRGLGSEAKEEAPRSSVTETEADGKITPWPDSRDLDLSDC

[4] = species: Homo sapiens; experiment: Selectivity ratio of Ki for human cloned CB1 receptor to Ki for human cloned CB2 receptor; procedure, shortened: as §1
[5] = molecular target: T2, Cannabinoid receptor 2; experiment: Agonist activity at human cloned CB2 receptor by [35S]GTP-gamma-S binding assay; type: functional
Procedure, shortened: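 Stimulation of [35S]GTPγS binding used 25 µg membrane protein from cells expressing cloned human CB2. Mix: 100–150 pM [35S]GTPγS, 150 mM NaCl, 45 mM MgCl2, 3 µM GDP, 0.4 mM DTT, 1.0 mM EGTA, 1 mg/mL fatty-acid-free BSA in 50 mM Tris-HCl pH 7.0. Incubation was 6 h at room temperature, read by scintillation. Stimulation over basal (no agonist) is expressed as % of 10 µM WIN55212-2.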

[6] = species: Homo sapiens; experiment: Selectivity ratio of EC50 for human cloned CB1 receptor to EC50 for human cloned CB2 receptor
[7] = molecular target: T1, Cannabinoid receptor 1; experiment: Displacement of [3H]CP-55940 from human cloned CB1 receptor at 10 uM
[8] = test system: Rattus norvegicus; experiment: Antiallodynic effect in rat hind paw incision-induced nociception model at 3 mg/kg, sc; type: functional, organism-based; parameters: dose 3 mg/kg
Procedure, shortened: (§2)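 Rats with L5 spinal nerve ligation or hindpaw incision were dosed as stated. Read-out was paw-withdrawal threshold of the left hindpaw, reported as group mean ± SEM. Groups were compared by one-way ANOVA with protected t-test against the vehicle-treated surgery group.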

[9] = test system: Rattus norvegicus; experiment: Reversal of nerve injury-induced tactile allodynia in rat L5 spinal nerve ligation-induced nociception model at 60 mg/kg, ip; type: functional, organism-based; parameters: dose 60 mg/kg; procedure, shortened: as §2
[10] = test system: Rattus norvegicus; experiment: Toxicity in rat assessed as induction of catalepsy at 10 mg/kg, ip; type: organism-based; parameters: dose 10 mg/kg, route intraperitoneal; details: in vivo
[11] = test system: Rattus norvegicus; experiment: Toxicity in rat assessed as behavioral side effects upto 10 mg/kg, ip; type: organism-based; parameters: dose 10 mg/kg, route intraperitoneal; details: in vivo
[12] = test system: Rattus norvegicus; experiment: Reversal of nerve injury-induced tactile allodynia in rat L5 spinal nerve ligation-induced nociception model at 3 mg/kg, ip; type: functional, organism-based; parameters: dose 3 mg/kg; procedure, shortened: as §2
[13] = test system: Rattus norvegicus; experiment: Toxicity in rat assessed as induction of catalepsy at 6 mg/kg, ip; type: organism-based; parameters: dose 6 mg/kg, route intraperitoneal; details: in vivo
[14] = test system: Rattus norvegicus; experiment: Antiallodynic effect in rat hind paw incision-induced nociception model at 100 mg/kg, ip; type: functional, organism-based; parameters: dose 100 mg/kg
[15] = test system: Rattus norvegicus; experiment: Antiallodynic effect in rat hind paw incision-induced nociception model at 30 mg/kg, ip; type: functional, organism-based; parameters: dose 30 mg/kg
[16] = test system: Rattus norvegicus; experiment: Antiallodynic effect in rat hind paw incision-induced nociception model at 10 mg/kg, ip; type: functional, organism-based; parameters: dose 10 mg/kg; procedure, shortened: as §2

T1 sequence (P21554 whole entry): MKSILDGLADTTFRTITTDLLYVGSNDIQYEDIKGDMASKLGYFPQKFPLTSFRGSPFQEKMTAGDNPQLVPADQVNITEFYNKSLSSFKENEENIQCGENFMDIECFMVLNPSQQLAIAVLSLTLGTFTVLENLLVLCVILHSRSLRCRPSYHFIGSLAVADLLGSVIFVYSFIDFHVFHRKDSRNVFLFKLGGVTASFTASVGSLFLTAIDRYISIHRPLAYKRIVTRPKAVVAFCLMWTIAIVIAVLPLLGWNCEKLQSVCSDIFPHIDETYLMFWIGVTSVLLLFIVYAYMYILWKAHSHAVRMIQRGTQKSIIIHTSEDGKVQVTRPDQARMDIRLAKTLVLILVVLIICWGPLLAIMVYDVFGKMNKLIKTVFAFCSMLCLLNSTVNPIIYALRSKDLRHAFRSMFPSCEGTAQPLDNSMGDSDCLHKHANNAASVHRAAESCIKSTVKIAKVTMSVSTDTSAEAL

Row | Compound | pKi [1] | pEC50 [2] | pKi [3] | Ratio Ki [4] | pEC50 [5] | Ratio EC50 [6] | further results
1 | CC1(C)[C@H]2CC[C@](C)(C2)[C@@H]1NC(=O)c1ccc(Br)c(S(=O)(=O)N2CCCCC2)c1 | 7.03 | 6.55 | 7.89 | 7 | 8.18 | 42 | 
2 | Cc1ccc(C(=O)NC(C)C(C)(C)C)cc1S(=O)(=O)N1CCOCC1 (stereo not drawn) | 5.89 | 5.62 | 6.74 | 9 | 6.90 | 19 | 
3 | CN(Cc1ccccc1)S(=O)(=O)c1cc(C(=O)N[C@@H]2C(C)(C)[C@H]3CC[C@]2(C)C3)ccc1Br | < 6.00 |  | 7.96 | > 100 |  |  | inhibition [7]: 33%
4 | CN(Cc1ccccc1)S(=O)(=O)c1cc(C(=O)NCC(C)(C)C)ccc1Br | < 6.00 |  | 6.37 | > 2 |  |  | 
5 | CC1(C)[C@H]2CC[C@](C)(C2)[C@@H]1NC(=O)c1ccc(Br)c(S(=O)(=O)N2CCOCC2)c1 | 7.05 | 6.25 | 8.46 | 25 | 8.06 | 64 | 
6 | CN1CC[C@]23c4c5ccc(O)c4O[C@H]2[C@@H](O)C=C[C@H]3[C@H]1C5 |  |  |  |  |  |  | Activity [8]: Active
7 | NCC1(CC(=O)O)CCCCC1 |  |  |  |  |  |  | Activity [9]: Active
8 | COc1cccc(CNC(=O)c2ccc(Br)c(S(=O)(=O)N3CCCCC3)c2)c1 | 5.85 |  | 6.70 | 7 |  |  | 
9 | Cc1ccc(C(=O)NC2C(C)CCCC2C)cc1S(=O)(=O)N1CCOCC1 (stereo not drawn) | 6.33 | 6.27 | 7.04 | 5 | 7.36 | 12 | 
10 | Cc1ccc(C(=O)NC2C3CC4CC(C3)CC2C4)cc1S(=O)(=O)N1CCOCC1 (stereo not drawn) | 7.48 | 6.57 | 8.25 | 15 | 7.92 | 23 | 
11 | Cc1ccc(C(=O)N[C@@H]2C(C)(C)[C@H]3CC[C@]2(C)C3)cc1S(=O)(=O)N1CCOCC1 | 6.89 | 6.26 | 8.41 | 31 | 8.34 | 120 | Activity [10]: Non-toxic; Activity [11]: Non-toxic; Activity [12]: Active; Activity [13]: Non-toxic; Activity [14]: inactive; Activity [15]: inactive; Activity [16]: Active
12 | CC1(C)[C@H]2CC[C@](C)(C2)[C@@H]1NC(=O)c1ccc(Br)c(S(=O)(=O)N2CCCC2)c1 | 6.96 | 6.66 | 8.03 | 12 | 8.37 | 51 | 
13 | CC(C)(C)CNC(=O)c1ccc(Br)c(S(=O)(=O)N2CCCCC2)c1 | 5.89 |  | 7.00 | 13 |  |  | 
14 | CC(C)(C)CNC(=O)c1ccc(Br)c(S(=O)(=O)N2CCOCC2)c1 | 5.89 |  | 6.35 | 3 |  |  | 
15 | CC(C)(C)CNC(=O)c1ccc(Br)c(S(=O)(=O)N2CCCC2)c1 | 5.70 |  | 6.40 | 5 |  |  | 
16 | Cc1ccc(C(=O)NCC(C)(C)C)cc1S(=O)(=O)N1CCOCC1 | < 6.00 | < 6.00 | 6.41 | > 3 | 5.74 |  | 
17 | CC(C)CNC(=O)c1ccc(Br)c(S(=O)(=O)N(C)Cc2ccccc2)c1 | < 6.00 |  | 6.47 | > 3 |  |  | 
18 | Cc1ccc(C(=O)N[C@H]2CC3CC[C@@]2(C)C3(C)C)cc1S(=O)(=O)N1CCOCC1 | 7.30 | 6.68 | 8.09 | 7 | 7.85 | 15 | 
19 | Cc1ccc(C(=O)NC(C)C23CC4CC(CC(C4)C2)C3)cc1S(=O)(=O)N1CCOCC1 (stereo not drawn) | 7.11 | 6.54 | 8.20 | 5 | 8.03 | 31 | 
20 | CC(C)CNC(=O)c1ccc(Br)c(S(=O)(=O)N2CCCCC2)c1 | < 6.00 |  | 6.39 | > 2 |  |  | 
21 | Cc1ccc(C(=O)NC(C(C)(C)C)C(C)(C)C)cc1S(=O)(=O)N1CCOCC1 | 6.51 | 6.04 | 7.47 | 9 | 7.68 | 44 | 
22 | Cc1ccc(C(=O)N[C@H]2C(C)(C)[C@H]3CC[C@]2(C)C3)cc1S(=O)(=O)N1CCOCC1 | 6.27 | 6.06 | 7.32 | 11 | 7.60 | 35 | 
23 | Cc1ccc(C(=O)NCC23CC4CC(CC(C4)C2)C3)cc1S(=O)(=O)N1CCOCC1 | 7.04 | 6.68 | 8.00 | 9 | 7.60 | 8 | 
24 | Cc1ccc(C(=O)NC23CC4CC(CC(C4)C2)C3)cc1S(=O)(=O)N1CCOCC1 | 6.59 | 6.24 | 7.72 | 14 | 7.32 | 12 | 
25 | O=C(NCc1cccnc1)c1ccc(Br)c(S(=O)(=O)N2CCCCC2)c1 | 5.74 |  | 6.49 | 5 |  |  | 
26 | O=C(NCc1ccccc1)c1ccc(Br)c(S(=O)(=O)N2CCCCC2)c1 | 5.96 |  | 6.44 | 3 |  |  | 
